Results reported in ChEMBL document CHEMBL5143731, “N-Acylamino Saccharin as an Emerging Cysteine-Directed Covalent Warhead and Its Application in the Identification of Novel FBPase Inhibitors toward Glucose Reduction” (J Med Chem, 2022).
Calls of active or inactive are those of the source. No cut-off for these calls is given here.

Legend:
[1] = Half life of the compound in DMSO; assay type: physicochemical
Method in brief: (§1)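 Electrophile (20 μmol) incubated at 37 °C either in pH 7.4 buffer, or in DMSO-d6/D2O (5:1), with or without glutathione. Decay followed by 1H NMR kinetics. First-order rate constant kpseudo-1st taken from ln[electrophile] versus time; t1/2 = 0.693/(60×k), in min.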

[2] = Drug uptake in 12 hrs fasted ICR mouse assessed as plasma concentration at 30 mg/kg, ip measured after 6 hrs by LC-MS/MS analysis; assay type: ADME, organism-based; settings: in vivo
Method in brief: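 Plasma levels of parent and of released saccharin followed over 0−24 h after a single 30 mg/kg ip dose to 12 h-fasted male ICR mice. Plasma was obtained from K2EDTA blood (4 °C spin, stored at −70 °C) and measured by LC−MS/MS.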

Mus musculus [3] = experiment: Hypoglycemic activity in 12 hrs fasted ICR mouse assessed as reduction in blood glucose AUC (0 to 2 hrs) at 30 mg/kg, ip measured after 2 hrs; assay type: functional; design: scale not given: the % may be the effect or the level left
Method in brief: (§2)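 OGTT: 12 h-fasted ICR mice (n = 6 per group) dosed ip (10 or 30 mg/kg in 10% ricinus oil/water), with vehicle and metformin 250 mg/kg controls, 1 h before oral glucose 2 g/kg. Tail blood glucose by glucometer at 0, 0.25, 0.5, 1, 1.5 and 2 h; AUC 0−2 h computed. Food withheld.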

Mus musculus [4] = experiment: Hypoglycemic activity in ICR mouse assessed as improvement in glucose tolerance at 10 to 30 mg/kg, ip administered 1 hr prior to oral glucose at 2 g/kg and measured after 0.25 hr by OGTT; settings: dose 10-30 mg/kg
[5] = target: T1, Tyrosine-protein kinase JAK3 (Homo sapiens) (UniProt P52333); experiment: Inhibition of JAK3 (unknown origin) at 300 uM measured after 40 mins in presence of ATP by luminescence assay relative to control
T1 sequence (whole entry): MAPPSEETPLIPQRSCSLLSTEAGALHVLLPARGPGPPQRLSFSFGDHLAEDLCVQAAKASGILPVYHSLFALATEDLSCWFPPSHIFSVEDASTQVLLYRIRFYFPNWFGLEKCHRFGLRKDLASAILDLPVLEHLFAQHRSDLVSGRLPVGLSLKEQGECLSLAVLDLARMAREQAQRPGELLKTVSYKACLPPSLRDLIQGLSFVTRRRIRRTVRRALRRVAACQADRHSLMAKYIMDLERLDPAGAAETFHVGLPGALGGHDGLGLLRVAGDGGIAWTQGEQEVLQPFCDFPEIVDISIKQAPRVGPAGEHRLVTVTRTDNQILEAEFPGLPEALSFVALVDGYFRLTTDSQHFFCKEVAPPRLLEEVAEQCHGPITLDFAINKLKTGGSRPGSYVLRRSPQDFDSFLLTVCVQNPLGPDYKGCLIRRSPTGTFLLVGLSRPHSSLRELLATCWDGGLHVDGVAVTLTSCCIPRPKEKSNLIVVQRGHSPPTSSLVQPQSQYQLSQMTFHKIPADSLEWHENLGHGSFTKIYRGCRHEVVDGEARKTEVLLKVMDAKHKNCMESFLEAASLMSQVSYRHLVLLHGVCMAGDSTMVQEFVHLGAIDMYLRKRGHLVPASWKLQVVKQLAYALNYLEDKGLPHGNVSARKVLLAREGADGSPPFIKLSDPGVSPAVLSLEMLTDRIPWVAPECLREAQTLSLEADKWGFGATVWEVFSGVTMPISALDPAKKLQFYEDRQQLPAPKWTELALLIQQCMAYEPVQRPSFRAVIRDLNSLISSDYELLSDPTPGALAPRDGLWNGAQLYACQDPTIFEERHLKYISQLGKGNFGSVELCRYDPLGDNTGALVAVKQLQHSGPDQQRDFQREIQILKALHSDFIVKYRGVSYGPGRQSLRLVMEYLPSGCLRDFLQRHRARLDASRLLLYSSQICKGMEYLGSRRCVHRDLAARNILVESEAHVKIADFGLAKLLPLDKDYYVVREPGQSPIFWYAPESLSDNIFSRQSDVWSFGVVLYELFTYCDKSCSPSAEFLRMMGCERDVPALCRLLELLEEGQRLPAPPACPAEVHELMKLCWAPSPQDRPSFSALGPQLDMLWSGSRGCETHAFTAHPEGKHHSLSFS
Method in brief: (§3)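 Kinase reaction (50 μL): 40 mM Tris pH 7.4, 10 mM MgCl2, 0.1 mg/mL BSA, 1 mM DTT, 10 μM ATP, kinase and substrate, with 1% final DMSO. Run 40 min at 30 °C. Residual ATP read by Kinase-Glo Plus luminescence, inversely related to kinase activity.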

[6] = Half life of the compound in GSH; assay type: physicochemical; settings: GSH (glutathione); method in brief: as §1
Mus musculus [7] = experiment: Hypoglycemic activity in 12 hrs fasted ICR mouse assessed as reduction in blood glucose AUC (0 to 2 hrs) at 10 mg/kg, ip measured after 2 hrs; assay type: functional; design: scale not given: the % may be the effect or the level left; method in brief: as §2
[8] = target: T2, Fructose-1,6-bisphosphatase 1 (Homo sapiens) (UniProt P09467); experiment: Inhibition of human FBPase in ICR mouse serum starved primary hepatocytes assessed as glucose lowering effect; assay type: cell-based; settings: Hepatocyte, dose 50-300 µM
T2 sequence (whole entry): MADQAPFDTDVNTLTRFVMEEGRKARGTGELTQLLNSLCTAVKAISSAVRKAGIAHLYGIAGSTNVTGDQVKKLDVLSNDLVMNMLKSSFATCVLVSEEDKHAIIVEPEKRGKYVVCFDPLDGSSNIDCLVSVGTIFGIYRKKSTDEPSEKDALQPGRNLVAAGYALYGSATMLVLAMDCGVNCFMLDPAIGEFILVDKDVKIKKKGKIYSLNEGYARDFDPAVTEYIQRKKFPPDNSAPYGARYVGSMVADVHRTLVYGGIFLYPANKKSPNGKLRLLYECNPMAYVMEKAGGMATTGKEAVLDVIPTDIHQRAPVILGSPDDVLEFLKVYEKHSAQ
Method in brief: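 Primary mouse hepatocytes serum-starved overnight, then exposed in DMEM for 6 h to test compounds (50−300 μM), metformin 1 mM or saccharin 50 or 100 μM. Gluconeogenesis assessed as glucose in the culture medium. Mean ± SEM reported, Student's t-test versus vehicle.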

[9] = target: Epidermal growth factor receptor (Homo sapiens) (UniProt P00533); experiment: Inhibition of EGFR (unknown origin) at 300 uM measured after 40 mins in presence of ATP by luminescence assay relative to control; method in brief: as §3
Mus musculus [10] = experiment: Hypoglycemic activity in 12 hrs fasted ICR mouse assessed as reduction in blood glucose AUC (0 to 6 hrs) at 10 mg/kg, ip measured after 6 hrs; assay type: functional; design: scale not given: the % may be the effect or the level left
Method in brief: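 Male ICR mice (n = 4 per group), fasted 12 h with food withheld throughout. Single ip dose in 10% ricinus oil in water; vehicle and metformin 250 mg/kg as controls. Tail-vein glucose by glucometer at 0, 1, 2, 4 and 6 h; AUC over 0−6 h calculated.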

Mus musculus [11] = experiment: Hypoglycemic activity in 12 hrs fasted ICR mouse assessed as glucose lowering effect at 10 to 30 mg/kg, ip measured after 2 hrs; assay type: functional, organism-based; settings: dose 10-30 mg/kg
Method in brief: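 Fasted (12 h) male ICR mice received one intraperitoneal dose in 10% ricinus oil/water vehicle; metformin 250 mg/kg served as control. Food was withheld. Tail blood glucose was read by glucometer at 0, 1, 2, 4 and 6 h.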

Epidermal growth factor receptor (Homo sapiens), sequence (P00533 whole entry): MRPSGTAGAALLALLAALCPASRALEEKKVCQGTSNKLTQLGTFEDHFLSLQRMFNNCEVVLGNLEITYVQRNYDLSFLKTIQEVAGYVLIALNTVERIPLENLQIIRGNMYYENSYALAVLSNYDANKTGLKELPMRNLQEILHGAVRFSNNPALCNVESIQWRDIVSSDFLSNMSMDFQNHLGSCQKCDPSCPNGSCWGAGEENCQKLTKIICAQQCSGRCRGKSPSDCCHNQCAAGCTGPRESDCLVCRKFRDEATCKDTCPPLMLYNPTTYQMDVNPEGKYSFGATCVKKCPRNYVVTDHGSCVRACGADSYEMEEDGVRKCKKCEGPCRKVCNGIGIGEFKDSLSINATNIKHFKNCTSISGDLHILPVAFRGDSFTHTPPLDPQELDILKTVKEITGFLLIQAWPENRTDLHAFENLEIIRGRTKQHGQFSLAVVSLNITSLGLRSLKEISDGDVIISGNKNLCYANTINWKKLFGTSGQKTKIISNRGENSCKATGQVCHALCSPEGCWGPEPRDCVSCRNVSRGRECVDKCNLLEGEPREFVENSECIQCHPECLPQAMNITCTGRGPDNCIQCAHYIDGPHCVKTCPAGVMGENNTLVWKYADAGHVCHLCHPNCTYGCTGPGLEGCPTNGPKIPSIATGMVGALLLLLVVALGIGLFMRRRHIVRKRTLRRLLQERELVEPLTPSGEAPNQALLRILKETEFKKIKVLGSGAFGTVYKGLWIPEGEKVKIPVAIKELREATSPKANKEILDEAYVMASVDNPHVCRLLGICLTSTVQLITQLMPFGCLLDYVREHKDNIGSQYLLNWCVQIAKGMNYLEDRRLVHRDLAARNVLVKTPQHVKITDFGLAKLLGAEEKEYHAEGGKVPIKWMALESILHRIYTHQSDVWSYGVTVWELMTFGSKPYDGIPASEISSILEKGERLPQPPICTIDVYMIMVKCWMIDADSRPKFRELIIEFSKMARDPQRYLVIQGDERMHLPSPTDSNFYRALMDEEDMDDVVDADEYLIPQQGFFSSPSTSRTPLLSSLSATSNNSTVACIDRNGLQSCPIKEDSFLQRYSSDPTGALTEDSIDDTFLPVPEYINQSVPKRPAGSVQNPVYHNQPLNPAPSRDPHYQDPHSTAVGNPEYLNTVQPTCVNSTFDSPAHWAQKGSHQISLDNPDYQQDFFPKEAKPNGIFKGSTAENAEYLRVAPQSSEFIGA

In the case of `O=C(NCc1ccccc1)N1C(=O)c2ccccc2S1(=O)=O`, the half-life [1] is reported as > 167 h, the Cp [2] is reported as “Active” and the Activity (Mus musculus [3]) is reported as 17.7%. The Activity (Mus musculus [4]) was “Active”, the inhibition [5] was < 50% and the half-life [6] was 1.02 h. The Activity (Mus musculus [7]) was 20.2%, the inhibition [8] was “Active” and the inhibition [9] was < 50%. For the same molecule, the Activity (Mus musculus [10]) was 15.3% and the Activity (Mus musculus [11]) was “Active”.
